According to ChEMBL document CHEMBL1275379, “Indazolylpyrazolopyrimidine as highly potent B-Raf inhibitors with in vivo activity” (J Med Chem, 2010):
The source made the active and inactive calls. The rule behind the calls is not given here.

How the values were obtained:
[1] = Half life in nude mouse; format: ADME, organism-based; details: in vivo
[2] = test system: A-375; test: Antitumor activity against human A375 cells xenografted in nude mouse assessed as tumor growth inhibition at 7.5 mg/kg, po; format: functional; details: read-out: TGI
Summary of the method: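 A375 xenografts in nude mice dosed orally once daily; n = 10 per arm; tumour size measured by caliper at set times; error shown as standard deviation.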

[3] = molecular target: T1, Tyrosine-protein kinase ABL1 (Homo sapiens, UniProt P00519); test: Inhibition of ABL1
[4] = molecular target: Receptor tyrosine-protein kinase erbB-2 (Homo sapiens) (UniProt P04626); test: Inhibition of ERBB2 at 1 uM
[5] = molecular target: Proto-oncogene tyrosine-protein kinase Src (Homo sapiens) (UniProt P12931); details: 1 uM
[6] = Inhibition of MAP3K at 1 uM
[7] = molecular target: Serine/threonine-protein kinase Sgk1 (Homo sapiens) (UniProt O00141); test: Inhibition of SGK at 1 uM
[8] = molecular target: Platelet-derived growth factor receptor alpha (Homo sapiens) (UniProt P16234); test: Inhibition of PDGFRA at 1 uM
[9] = molecular target: T2, Proto-oncogene tyrosine-protein kinase receptor Ret (Homo sapiens, UniProt P07949); test: Inhibition of RET
[10] = molecular target: Aurora kinase A (Homo sapiens) (UniProt O14965); test: Inhibition of AURKA at 1 uM
[11] = test system: A-375; test: Growth inhibition of human A375 cells after 4 days by MTT assay; format: functional, cell-based; details: A-375, 96 h
[12] = molecular target: Serine/threonine-protein kinase pim-1 (Homo sapiens) (UniProt P11309); test: Inhibition of PIM1 at 1 uM
[13] = molecular target: T1, Tyrosine-protein kinase ABL1; test: Inhibition of ABL1 at 1 uM
[14] = test system: COLO 205; test: Antitumor activity against human COLO205 cells xenografted in nude mouse assessed as tumor growth inhibition at 7.5 mg/kg, po; format: functional, organism-based; parameters: dose 7.5 mg/kg
[15] = molecular target: Serine/threonine-protein kinase PLK1 (Homo sapiens) (UniProt P53350); test: Inhibition of PLK1 at 1 uM
[16] = test system: Serine/threonine-protein kinase B-raf (Homo sapiens), P15056 [V600E]; test: Inhibition of BRAF V600E mutant in human A375 cells assessed as reduction of ERK phosphorylation; format: cell-based; details: A-375
[17] = molecular target: Protein kinase C beta type (Homo sapiens) (UniProt P05771); test: Inhibition of PRKCB2 at 1 uM
[18] = Clearance in nude mouse; format: ADME, organism-based; details: in vivo
[19] = molecular target: T3, Angiopoietin-1 receptor (Homo sapiens, UniProt Q02763); test: Inhibition of TEK
[20] = molecular target: T4, RAF proto-oncogene serine/threonine-protein kinase (Homo sapiens, UniProt P04049); test: Inhibition of C-raf
[21] = molecular target: Mast/stem cell growth factor receptor Kit (Homo sapiens) (UniProt P10721); test: Inhibition of KIT at 1 uM
[22] = Drug level in plasma of human A375 cells xenografted nude mouse at 25 mg/kg, po after 24 hrs; format: ADME, organism-based, A-375; parameters: dose 25 mg/kg, route oral; details: read-out: Drug uptake
[23] = molecular target: MAP kinase-activated protein kinase 2 (Homo sapiens) (UniProt P49137); test: Inhibition of MAPKAPK2 at 1 uM
[24] = Volume of distribution at steady state in nude mouse; format: ADME, organism-based; details: in vivo, read-out: Vdss
[25] = Drug level in tumor tissue of human A375 cells xenografted nude mouse at 25 mg/kg, po after 24 hrs; format: ADME, organism-based, Neoplasm, A-375; parameters: dose 25 mg/kg, route oral; details: read-out: Drug uptake
[26] = molecular target: RAC-alpha serine/threonine-protein kinase (Homo sapiens) (UniProt P31749); test: Inhibition of AKT1 at 1 uM
[27] = molecular target: Tyrosine-protein kinase ZAP-70 (Homo sapiens) (UniProt P43403); test: Inhibition of ZAP70 at 1 uM
[28] = molecular target: Serine/threonine-protein kinase B-raf (Homo sapiens, UniProt P15056); test: Inhibition of BRAF
[29] = molecular target: T5, Epidermal growth factor receptor (Homo sapiens, UniProt P00533)
[30] = test system: Mus musculus; test: Inhibition of BRAF-mediated ERK phosphorylation in human A375 cells xenografted nude mouse at 10 mg/kg, po QD; format: functional, organism-based; parameters: dose 10 mg/kg; details: A-375
Summary of the method: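 Nude mice bearing A375 xenografts received an oral 10 mg/kg dose once daily. Tumours were taken from treated and untreated animals 6 h after the first dose, and ERK phosphorylation in tumour tissue was measured.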

[31] = molecular target: T2, Proto-oncogene tyrosine-protein kinase receptor Ret; test: Inhibition of RET at 1 uM
[32] = molecular target: Focal adhesion kinase 1 (PTK2) (Homo sapiens) (UniProt Q05397); test: Inhibition of PTK2 at 1 uM
[33] = molecular target: Mitogen-activated protein kinase 3 (Homo sapiens) (UniProt P27361); test: Inhibition of MAPK3 at 1 uM
[34] = molecular target: Tyrosine-protein kinase BTK (Homo sapiens) (UniProt Q06187); test: Inhibition of BTK at 1 uM
[35] = test system: Mus musculus; test: Inhibition of BRAF-mediated ERK phosphorylation in human A375 cells xenografted nude mouse at 50 mg/kg, iv after 24 hrs; format: functional, organism-based; parameters: dose 50 mg/kg; details: A-375
[36] = molecular target: T3, Angiopoietin-1 receptor; details: 1 uM
[37] = Half life in human liver microsomes; format: ADME, Microsome
[38] = molecular target: Ephrin type-A receptor 1 (Homo sapiens) (UniProt P21709); test: Inhibition of EPHA1 at 1 uM
[39] = molecular target: Protein kinase C delta type (Homo sapiens) (UniProt Q05655); test: Inhibition of PRKCD at 1 uM
[40] = molecular target: Fibroblast growth factor receptor 1 (Homo sapiens) (UniProt P11362); test: Inhibition of FGFR1 at 1 uM
[41] = molecular target: Ribosomal protein S6 kinase beta-1 (Homo sapiens) (UniProt P23443); test: Inhibition of RPS6B1 at 1 uM
[42] = molecular target: Platelet-derived growth factor receptor beta (Homo sapiens) (UniProt P09619); test: Inhibition of PDGFRB at 1 uM
[43] = molecular target: Rho-associated protein kinase 1 (Homo sapiens) (UniProt Q13464); test: Inhibition of ROCK1 at 1 uM
[44] = molecular target: Tyrosine-protein kinase CSK (Homo sapiens) (UniProt P41240); test: Inhibition of CSK at 1 uM
[45] = molecular target: Protein kinase C alpha (Homo sapiens) (UniProt P17252); test: Inhibition of PRKCA at 1 uM
[46] = molecular target: Ephrin type-A receptor 1 (Homo sapiens, UniProt P21709); test: Inhibition of EPHA1
[47] = molecular target: T4, RAF proto-oncogene serine/threonine-protein kinase; details: 1 uM
[48] = molecular target: Mitogen-activated protein kinase 1 (Homo sapiens) (UniProt P28482); test: Inhibition of MAPK1 at 1 uM
[49] = molecular target: Hepatocyte growth factor receptor (Homo sapiens) (UniProt P08581); test: Inhibition of MET at 1 uM
[50] = molecular target: T5, Epidermal growth factor receptor; details: 1 uM

With `CN1C[C@@H]2C[C@H]1CN2c1cc(F)c(-c2ccnc3c(-c4cccc5[nH]ncc45)c(-c4ccncc4)nn23)c(F)c1` as the compound, how does the half-life [1] read?
Its half-life is 3.5 h.

And the inhibition in vivo at 7.5 mg/kg [2]?
The inhibition in vivo at 7.5 mg/kg was 39%.

And the IC50 [3]?
The IC50 was 286 nM.

What about the inhibition [4] of the same compound?
The inhibition was 37%.

What about the inhibition [5] of the same compound?
Its inhibition is 77%.

What about the inhibition [6] of the same compound?
Its inhibition is 4%.

And the inhibition [7]?
The inhibition was 8%.

And the inhibition [8]?
Its inhibition is 5%.

What about the IC50 [9] of the same compound?
Its IC50 is 160 nM.

What about the inhibition [10] of the same compound?
Its inhibition is 7%.

What about the IC50 [11] of the same compound?
Its IC50 is 24 nM.

What about the inhibition [12] of the same compound?
The inhibition was 5%.

What about the inhibition [13] of the same compound?
Its inhibition is 70%.

And the TGI [14]?
The TGI was “Active”.

What about the inhibition [15] of the same compound?
The inhibition was 11%.

What about the inhibition [16] of the same compound?
The inhibition was “Active”.

And the inhibition [17]?
The inhibition was 51%.

And the clearance [18]?
The clearance was 23 mL/min/kg.

And the IC50 [19]?
Its IC50 is 293 nM.

And the IC50 [20]?
Its IC50 is 8.52 nM.

What about the inhibition [21] of the same compound?
Its inhibition is 9%.

And the concentration at 24 h [22]?
The concentration at 24 h was 0.06 µM.

What about the inhibition [23] of the same compound?
The inhibition was -1%.

What about the Vd [24] of the same compound?
Its Vd is 4.7 L/kg.

What about the concentration at 24 h [25] of the same compound?
The concentration at 24 h was 6.1 µM.

And the inhibition [26]?
Its inhibition is 5%.

What about the inhibition [27] of the same compound?
The inhibition was 4%.

And the IC50 [28]?
The IC50 was 0.16 nM.

And the IC50 [29]?
Its IC50 is 173 nM.

And the inhibition [30]?
The inhibition was “Active”.

What about the inhibition [31] of the same compound?
The inhibition was 84%.

And the inhibition [32]?
The inhibition was 15%.

What about the inhibition [33] of the same compound?
The inhibition was 5%.

And the inhibition [34]?
The inhibition was 48%.

And the inhibition [35]?
Its inhibition is “Active”.

What about the inhibition [36] of the same compound?
The inhibition was 81%.

What about the half-life [37] of the same compound?
Its half-life is over 0.5 h.

And the inhibition [38]?
Its inhibition is 84%.

And the inhibition [39]?
Its inhibition is 10%.

And the inhibition [40]?
The inhibition was 63%.

What about the inhibition [41] of the same compound?
The inhibition was 5%.

And the inhibition [42]?
Its inhibition is 9%.

What about the inhibition [43] of the same compound?
The inhibition was 3%.

And the inhibition [44]?
Its inhibition is 19%.

What about the inhibition [45] of the same compound?
Its inhibition is 9%.

And the IC50 [46]?
The IC50 was 95.3 nM.

What about the inhibition [47] of the same compound?
The inhibition was 88%.

What about the inhibition [48] of the same compound?
The inhibition was 6%.

And the inhibition [49]?
Its inhibition is 66%.

What about the inhibition [50] of the same compound?
The inhibition was 77%.
